Measured values reported in ChEMBL document CHEMBL1148329, “Synthesis and structure-activity studies on N-[5-(1H-imidazol-4-yl)-5,6,7,8-tetrahydro-1-naphthalenyl]methanesulfonamide, an imidazole-containing alpha(1A)-adrenoceptor agonist” (J Med Chem, 2004).

Key:
[1] = biological target: T1, Alpha-1A adrenergic receptor (Oryctolagus cuniculus) (UniProt O02824); assay: Efficacy relative to phenylephrine (PE) to constrict tissue containing the alpha-1A adrenergic receptor in rabbit urethra; assay type: functional, tissue-based
T1 sequence (whole entry): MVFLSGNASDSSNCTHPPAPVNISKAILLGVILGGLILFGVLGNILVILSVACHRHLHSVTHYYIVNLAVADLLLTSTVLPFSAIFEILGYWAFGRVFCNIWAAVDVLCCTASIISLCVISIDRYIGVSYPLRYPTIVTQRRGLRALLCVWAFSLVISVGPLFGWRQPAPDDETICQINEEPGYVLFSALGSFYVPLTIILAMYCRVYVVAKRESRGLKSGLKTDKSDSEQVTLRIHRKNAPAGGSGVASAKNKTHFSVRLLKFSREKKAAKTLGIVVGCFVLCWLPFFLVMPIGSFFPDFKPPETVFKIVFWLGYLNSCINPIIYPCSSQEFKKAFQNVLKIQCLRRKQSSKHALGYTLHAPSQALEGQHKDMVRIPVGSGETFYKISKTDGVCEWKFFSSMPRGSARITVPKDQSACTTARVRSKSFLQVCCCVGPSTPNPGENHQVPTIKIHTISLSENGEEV
In short: (§1)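 α1-agonist dose–response curves in isolated tissue: rabbit urethra (α1A), rat spleen (α1B), rat aorta (α1D). Agonist potency and efficacy read from the concentration–response curves.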

[2] = biological target: Alpha adrenergic receptor 1A and 1B (Rattus norvegicus) (UniProt P15823+P43140); assay: Selectivity is ratio of pKi (binding affinity) of alpha-1B receptor to that of alpha-1A receptor.; assay type: protein assay
Chain of Alpha adrenergic receptor 1A and 1B (Rattus norvegicus) (P15823 whole entry, looked up): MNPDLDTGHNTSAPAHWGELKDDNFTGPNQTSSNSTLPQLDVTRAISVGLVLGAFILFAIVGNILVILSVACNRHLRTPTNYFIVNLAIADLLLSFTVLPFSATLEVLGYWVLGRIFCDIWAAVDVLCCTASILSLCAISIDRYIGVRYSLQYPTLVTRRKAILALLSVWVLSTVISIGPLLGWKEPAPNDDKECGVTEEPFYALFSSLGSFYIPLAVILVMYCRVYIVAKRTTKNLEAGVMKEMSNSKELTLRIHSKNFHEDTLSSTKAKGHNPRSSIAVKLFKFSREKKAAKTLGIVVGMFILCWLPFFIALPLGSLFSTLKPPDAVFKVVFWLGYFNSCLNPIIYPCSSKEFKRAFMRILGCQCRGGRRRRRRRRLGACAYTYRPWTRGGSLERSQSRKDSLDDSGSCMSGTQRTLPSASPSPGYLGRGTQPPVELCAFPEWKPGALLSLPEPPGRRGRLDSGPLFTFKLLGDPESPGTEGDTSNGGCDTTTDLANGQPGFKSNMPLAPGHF
Chain of Alpha adrenergic receptor 1A and 1B (Rattus norvegicus) (P43140 whole entry, looked up): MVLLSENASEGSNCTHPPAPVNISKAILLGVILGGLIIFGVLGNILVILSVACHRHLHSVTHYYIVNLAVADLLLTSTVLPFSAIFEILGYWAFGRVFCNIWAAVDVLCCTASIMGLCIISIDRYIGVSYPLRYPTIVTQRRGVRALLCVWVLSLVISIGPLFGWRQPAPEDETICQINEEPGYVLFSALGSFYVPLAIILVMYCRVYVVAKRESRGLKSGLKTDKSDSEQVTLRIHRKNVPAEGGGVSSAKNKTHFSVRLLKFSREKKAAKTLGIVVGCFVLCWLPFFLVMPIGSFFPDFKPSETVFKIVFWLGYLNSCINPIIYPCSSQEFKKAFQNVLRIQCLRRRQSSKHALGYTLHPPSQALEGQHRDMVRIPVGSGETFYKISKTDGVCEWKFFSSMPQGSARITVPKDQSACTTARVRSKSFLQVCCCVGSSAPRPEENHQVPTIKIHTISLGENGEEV

[3] = biological target: T2, Alpha-2A adrenergic receptor (Rattus norvegicus) (UniProt P22909); assay: Efficacy relative to clonidine to constrict tissue containing the alpha-2A adrenergic receptor in rat prostatic vas deferens
T2 sequence (whole entry): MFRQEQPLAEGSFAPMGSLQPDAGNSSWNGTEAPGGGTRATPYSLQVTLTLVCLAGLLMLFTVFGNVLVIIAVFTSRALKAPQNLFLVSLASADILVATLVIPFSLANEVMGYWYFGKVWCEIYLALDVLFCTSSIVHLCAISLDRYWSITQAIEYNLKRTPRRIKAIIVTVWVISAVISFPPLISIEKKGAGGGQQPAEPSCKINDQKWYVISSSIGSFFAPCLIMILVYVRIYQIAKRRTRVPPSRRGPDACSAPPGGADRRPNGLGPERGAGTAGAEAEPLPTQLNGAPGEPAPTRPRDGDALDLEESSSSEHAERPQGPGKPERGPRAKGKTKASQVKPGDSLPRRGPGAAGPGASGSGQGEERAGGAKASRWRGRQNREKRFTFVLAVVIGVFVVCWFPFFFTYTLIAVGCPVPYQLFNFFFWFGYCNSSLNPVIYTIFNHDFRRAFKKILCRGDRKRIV

[4] = biological target: T1, Alpha-1A adrenergic receptor (Oryctolagus cuniculus); assay: Functional agonism of the compounds to constrict tissue containing the alpha-1A adrenergic receptor in rabbit urethra; assay type: tissue-based; in short: as §1
[5] = Selectivity is ratio of efficacy of alpha-2A to that of alpha1A adrenoceptor; assay type: functional
[6] = biological target: T3, Alpha-2A adrenergic receptor (Homo sapiens, UniProt P08913); assay: In vitro binding affinity towards alpha-2A adrenergic receptor of human clone in radioligand binding assay
T3 sequence (P08913 whole entry): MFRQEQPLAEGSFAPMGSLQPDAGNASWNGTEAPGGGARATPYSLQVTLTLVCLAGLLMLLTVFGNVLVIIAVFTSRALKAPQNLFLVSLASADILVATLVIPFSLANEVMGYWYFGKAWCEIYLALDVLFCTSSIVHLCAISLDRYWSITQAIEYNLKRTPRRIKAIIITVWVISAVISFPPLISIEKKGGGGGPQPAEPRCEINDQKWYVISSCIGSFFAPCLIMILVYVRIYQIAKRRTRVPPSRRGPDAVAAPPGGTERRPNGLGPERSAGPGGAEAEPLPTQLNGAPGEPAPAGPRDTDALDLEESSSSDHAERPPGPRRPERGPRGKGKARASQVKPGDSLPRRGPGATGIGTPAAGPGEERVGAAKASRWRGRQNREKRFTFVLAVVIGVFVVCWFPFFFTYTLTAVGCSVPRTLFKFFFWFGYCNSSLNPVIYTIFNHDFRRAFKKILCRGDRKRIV

[7] = biological target: T4, Alpha-2B adrenergic receptor (Rattus norvegicus, UniProt P19328); assay: In vitro binding affinity towards alpha-2B adrenergic receptor of rat neonatal lung in radioligand binding assay
T4 sequence (P19328 whole entry): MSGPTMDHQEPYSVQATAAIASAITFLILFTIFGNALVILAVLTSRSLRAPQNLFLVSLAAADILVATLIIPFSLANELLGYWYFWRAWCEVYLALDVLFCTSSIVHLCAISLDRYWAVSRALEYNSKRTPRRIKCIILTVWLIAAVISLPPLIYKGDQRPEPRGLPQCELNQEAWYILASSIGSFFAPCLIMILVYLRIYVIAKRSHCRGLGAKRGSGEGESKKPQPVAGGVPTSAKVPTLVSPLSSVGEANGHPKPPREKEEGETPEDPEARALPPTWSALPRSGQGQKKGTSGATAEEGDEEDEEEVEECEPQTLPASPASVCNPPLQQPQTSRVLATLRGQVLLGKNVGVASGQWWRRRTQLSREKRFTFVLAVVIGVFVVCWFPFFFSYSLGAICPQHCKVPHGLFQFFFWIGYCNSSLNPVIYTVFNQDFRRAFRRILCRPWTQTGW

[8] = biological target: Alpha adrenergic receptor 1A and 1D (Rattus norvegicus) (UniProt P23944+P43140); assay: Selectivity is ratio of pKi (binding affinity) of Alpha-1D to that of alpha1A; assay type: protein assay
[9] = biological target: T5, Alpha-1B adrenergic receptor (Mesocricetus auratus, UniProt P18841); assay: In vitro binding affinity towards alpha-1B adrenergic receptor of hamster clone in radioligand binding assay; assay type: single protein
T5 sequence (P18841 whole entry): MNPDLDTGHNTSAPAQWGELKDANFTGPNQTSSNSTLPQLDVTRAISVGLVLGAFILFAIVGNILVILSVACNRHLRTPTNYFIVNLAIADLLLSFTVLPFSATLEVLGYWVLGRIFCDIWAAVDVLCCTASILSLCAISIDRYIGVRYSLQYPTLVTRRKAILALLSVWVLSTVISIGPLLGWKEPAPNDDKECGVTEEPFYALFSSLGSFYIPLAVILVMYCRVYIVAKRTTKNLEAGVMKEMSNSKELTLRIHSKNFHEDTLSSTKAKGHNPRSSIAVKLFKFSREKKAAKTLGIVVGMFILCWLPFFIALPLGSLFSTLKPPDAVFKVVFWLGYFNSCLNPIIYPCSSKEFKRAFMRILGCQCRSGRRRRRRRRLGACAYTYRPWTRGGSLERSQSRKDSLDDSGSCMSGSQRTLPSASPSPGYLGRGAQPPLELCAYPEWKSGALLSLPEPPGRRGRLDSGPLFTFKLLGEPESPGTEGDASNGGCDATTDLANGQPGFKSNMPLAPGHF
In short: (§2)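 Radioligand binding at α1 subtypes: α1A from rat submaxillary gland, α1B hamster clone, α1D rat clone. Run essentially per an earlier method.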

[10] = species on record: Rattus norvegicus; assay: Relative affinities for alpha2B and alpha1A receptors
[11] = Relative affinities for alpha-2a and alpha-1A receptors
[12] = system: Canis familiaris; assay: Uroselectivity was determined by measuring effective dose required for 20 mmHg increase of mean arterial pressure (MAP) in vivo in dog; assay type: functional, Canis lupus familiaris, Artery
In short: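 Dog model recording intraurethral pressure (IUP) and mean arterial pressure (MAP) simultaneously. Increasing iv doses given, maximal effect of each dose taken. Doses giving a 5 mmHg rise in IUP (ED Δ5) or 20 mmHg rise in MAP (ED Δ20) were calculated, in nmol/kg ± SEM, n ≥ 4 (2 or 3 where footnoted).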

[13] = biological target: T2, Alpha-2A adrenergic receptor (Rattus norvegicus); assay: Functional agonism to constrict tissue containing alpha-2A adrenergic receptor in rat prostatic vas deferens; assay type: tissue-based
[14] = species on record: Canis familiaris; assay: Ratio of MAP ED delta20 to that of IUP ED delta5
[15] = biological target: T6, Alpha-1A adrenergic receptor (Bos taurus, UniProt P18130); assay: In vitro binding affinity towards alpha-1A adrenergic receptor of bovine clone in radioligand binding assay
T6 sequence (P18130 whole entry): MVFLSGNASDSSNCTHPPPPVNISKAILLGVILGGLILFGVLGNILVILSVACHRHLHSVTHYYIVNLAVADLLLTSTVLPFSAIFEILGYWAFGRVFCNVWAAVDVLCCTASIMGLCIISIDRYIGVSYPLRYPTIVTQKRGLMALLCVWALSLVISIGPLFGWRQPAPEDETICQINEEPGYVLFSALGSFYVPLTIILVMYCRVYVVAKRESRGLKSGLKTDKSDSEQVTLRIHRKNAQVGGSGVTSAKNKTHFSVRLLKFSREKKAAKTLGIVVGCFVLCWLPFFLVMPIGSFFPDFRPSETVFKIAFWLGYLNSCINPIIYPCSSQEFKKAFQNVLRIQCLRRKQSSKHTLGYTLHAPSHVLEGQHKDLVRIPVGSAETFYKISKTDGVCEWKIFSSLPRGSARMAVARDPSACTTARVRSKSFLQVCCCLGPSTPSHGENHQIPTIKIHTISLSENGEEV

[16] = biological target: T7, Alpha-1D adrenergic receptor (Rattus norvegicus, UniProt P23944); assay: In vitro binding affinity towards alpha-1D adrenergic receptor of rat clone in radioligand binding assay; in short: as §2
T7 sequence (P23944 whole entry): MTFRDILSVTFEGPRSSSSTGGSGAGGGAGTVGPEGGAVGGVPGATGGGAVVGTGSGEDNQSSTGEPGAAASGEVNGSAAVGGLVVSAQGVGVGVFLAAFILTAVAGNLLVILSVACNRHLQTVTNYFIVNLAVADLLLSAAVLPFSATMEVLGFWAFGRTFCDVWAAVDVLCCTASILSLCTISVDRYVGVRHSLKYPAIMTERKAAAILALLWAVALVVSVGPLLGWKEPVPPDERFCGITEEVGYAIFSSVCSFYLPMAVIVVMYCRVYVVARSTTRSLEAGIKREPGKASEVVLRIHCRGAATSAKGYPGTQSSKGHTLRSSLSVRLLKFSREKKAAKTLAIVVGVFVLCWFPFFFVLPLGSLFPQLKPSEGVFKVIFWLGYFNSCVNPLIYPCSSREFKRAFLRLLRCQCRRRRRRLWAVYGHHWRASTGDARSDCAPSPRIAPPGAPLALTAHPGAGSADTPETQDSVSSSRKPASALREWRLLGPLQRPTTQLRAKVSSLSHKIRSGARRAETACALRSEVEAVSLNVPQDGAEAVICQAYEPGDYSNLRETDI

Compound: CCS(=O)(=O)Nc1cccc2c1CCCC2c1c[nH]cn1 (single isomer, unassigned; (+))
- Efficacy [1]: 71%
- Selectivity [2]: 30
- Efficacy [3]: 66%
- pD2 [4]: 6.77
- Selectivity [5]: 7
- Ki [6]: 132 nM
- Ki [7]: 1700 nM
- Selectivity [8]: 20
- Ki [9]: 1320 nM
- Selectivity [10]: 40
- Selectivity [11]: 3
- ED delta20 [12]: 34 nM/kg
- pD2 [13]: 5.95
- Ratio [14]: 3.3

Compound: CN(C)S(=O)(=O)Nc1cccc2c1CCCC2c1c[nH]cn1 (stereo not given)
- Selectivity [2]: 20
- Ki [15]: 977 nM
- Selectivity [8]: 3
- Ki [9]: > 10000 nM

Compound: COC(=O)Nc1cccc2c1CCCC2c1c[nH]cn1 (stereo not given)
- Selectivity [2]: 100
- Ki [15]: 148 nM
- Selectivity [8]: 30

Compound: Oc1cccc2c1CCCC2c1c[nH]cn1 (stereo not given)
- Selectivity [2]: 3
- Ki [15]: 115 nM
- Ki [6]: 8.71 nM
- Ki [7]: 3.8 nM
- Selectivity [8]: 1
- Ki [9]: 145 nM
- Selectivity [10]: 0.1
- Selectivity [11]: 0.2
- Ki [16]: 30.9 nM
